Source: ChEMBL document CHEMBL2057123, “Design and synthesis of novel lactate dehydrogenase A inhibitors by fragment-based lead generation” (J Med Chem, 2012)
Calls of active or inactive are those of the source. The rule behind the calls is not given here.

Experiments:
[1] = biological target: T1, L-lactate dehydrogenase A chain (Homo sapiens, UniProt P00338); test: Binding affinity to 6-His-tagged human LDHA (2 to 322 amino acid residue) expressed in Escherichia coli BL21 (DE3) cells by SPR analysis
[2] = biological target: T1, L-lactate dehydrogenase A chain; test: Inhibition of full length human recombinant LDHA expressed in Escherichia coli BL21 (DE3) cells after 10 mins by spectrophotometric analysis
[3] = biological target: T1, L-lactate dehydrogenase A chain; test: Binding affinity to 6-His-tagged human LDHA (2 to 322 amino acid residue) expressed in Escherichia coli BL21 (DE3) cells by NMR analysis in presence of NADH
[4] = biological target: L-lactate dehydrogenase B chain (Homo sapiens, UniProt P07195); test: Inhibition of human recombinant LDHB (2 to 334 amino acid residue) expressed in Escherichia coli BL21 (DE3) cells after 10 mins by spectrophotometric analysis
[5] = biological target: T1, L-lactate dehydrogenase A chain; test: Binding affinity to 6-His-tagged human LDHA (2 to 322 amino acid residue) expressed in Escherichia coli BL21 (DE3) cells by NMR analysis in presence of NAD+
How it was run: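 Ligand-observed NMR at 298 K, 600 MHz, in 100 mM HEPES pH 7.5, 2 mM TCEP, 0.02% sodium azide, with 1 mM NAD⁺ present. Binding was detected by WaterLOGSY and T₁ρ-filtered 1D spectra (LDHA 40−48 μM monomer). […] Single experiment.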

Chain of L-lactate dehydrogenase B chain (P07195 whole entry, the tested form may be a part): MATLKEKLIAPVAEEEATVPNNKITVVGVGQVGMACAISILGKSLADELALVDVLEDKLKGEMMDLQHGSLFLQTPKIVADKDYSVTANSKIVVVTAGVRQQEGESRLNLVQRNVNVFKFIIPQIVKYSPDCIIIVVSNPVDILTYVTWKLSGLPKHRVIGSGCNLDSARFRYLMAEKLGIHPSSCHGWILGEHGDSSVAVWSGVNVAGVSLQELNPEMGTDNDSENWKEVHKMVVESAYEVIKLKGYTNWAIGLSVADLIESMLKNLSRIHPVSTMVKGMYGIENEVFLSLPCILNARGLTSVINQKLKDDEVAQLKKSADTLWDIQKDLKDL

For `CC(=O)Nc1ccc2nc(C)sc2c1`, the Kd ([1]; read-out: Kd) was 790 µM and the IC50 [2] was > 500 µM.

With `CCCSc1nc2ccc(NC(=O)CCNC(N)=O)cc2s1` the Kd ([3]; bl21-de3) was “Active”, the Kd ([1]; read-out: Kd) was 35 µM and the IC50 [2] was > 500 µM.

`Cc1nc2ccc(NC(=O)CCNC(=O)NCCc3ccc(CC(C(=O)O)C(=O)O)cc3)cc2s1` showed an IC50 [2] of 1.9 µM.

In the case of `NC(=O)C1=CN([C@@H]2O[C@H](COP(=O)(O)OP(=O)(O)OC[C@H]3O[C@@H](n4cnc5c(N)ncnc54)[C@H](O)[C@@H]3O)[C@@H](O)[C@H]2O)CCC1`, the IC50 [4] is reported as 9.4 µM, the Activity [5] is reported as “Active” and the Kd ([1]; read-out: Kd) is reported as 12.8 µM. The IC50 [2] was 132 µM.

With `O=C(O)c1ccc2ccccc2c1O` [CARBOXYNAPHTHOL] the Kd ([3]; read-out: Kd) was 640 µM, the Kd ([1]; bl21-de3) was “Not Active” and the IC50 [2] was > 500 µM.

For `O=c1[nH]n(-c2ccccc2)c2ncccc12`, the Kd ([3]; read-out: Kd) was 300 µM, the Kd ([1]; read-out: Kd) was 1600 µM and the IC50 [2] was > 500 µM.

`Nc1ncnc2c1ncn2[C@@H]1O[C@H](COP(=O)(O)O)[C@@H](O)[C@H]1O` [ADENOSINE PHOSPHATE] was tested, and the Kd ([3]; read-out: Kd) was 650 µM, the Kd ([1]; bl21-de3) was “Not Active” and the IC50 [2] was > 500 µM.

In the case of `Cc1nc2ccc(NC(=O)CCNC(N)=O)cc2s1`, the Kd ([3]; bl21-de3) is reported as “Active”.

For `CCCSc1nc2ccc(NC(=O)CCC(=O)O)cc2s1`, the Kd ([3]; read-out: Kd) was 92 µM, the Kd ([1]; read-out: Kd) was 40 µM and the IC50 [2] was > 500 µM.

In the case of `Cc1nc2ccc(NC(=O)CCNC(=O)CCCc3ccc(CC(C(=O)O)C(=O)O)cc3)cc2s1`, the IC50 [2] is reported as 0.5 µM.

With `Cc1nc2ccc(NC(=O)CCNC(=O)NCCOc3ccc(CC(C(=O)O)C(=O)O)cc3)cc2s1` the IC50 [2] was 4.2 µM.

`CCCSc1nc2ccc(NC(=O)CCNC(=O)NCCc3ccc(OC(C(=O)O)C(=O)O)cc3)cc2s1` was tested, and the Kd ([1]; read-out: Kd) was 0.18 µM and the IC50 [2] was 7.4 µM.

With `c1cncc(-c2nc3ccccc3[nH]2)c1` the Kd ([3]; read-out: Kd) was 1400 µM, the Kd ([1]; bl21-de3) was “Not Active” and the IC50 [2] was > 500 µM.

For `O=C(O)c1cc2c(C(F)(F)F)cc(-c3ccccc3)cc2n1O`, the Kd ([3]; read-out: Kd) was > 9 µM and the IC50 [2] was > 500 µM.

`CCCSc1nc2ccc(NC(=O)CCNC(=O)NCCc3ccc(CC(C(=O)O)C(=O)O)cc3)cc2s1` was tested, and the Kd ([1]; read-out: Kd) was 0.06 µM and the IC50 [2] was 0.29 µM.

In the case of `COCCNc1ncnc2ccccc12`, the Kd ([3]; read-out: Kd) is reported as 2400 µM, the Kd ([1]; read-out: Kd) is reported as 3000 µM and the IC50 [2] is reported as > 500 µM.

With `NC(=O)C1=CN([C@@H]2O[C@H](COP(=O)(O)O)[C@@H](O)[C@H]2O)C=CC1` the Kd ([3]; read-out: Kd) was 4000 µM, the Kd ([1]; bl21-de3) was “Not Active” and the IC50 [2] was > 500 µM.

For `NS(=O)(=O)c1ccc(O)c2ccccc12`, the Kd ([3]; read-out: Kd) was 400 µM, the Kd ([1]; bl21-de3) was “Not Active” and the IC50 [2] was > 500 µM.

`CCCSc1nc2ccc(NC(=O)CCNC(=O)NCCOc3ccc(CC(C(=O)O)C(=O)O)cc3)cc2s1` was tested, and the Kd ([1]; read-out: Kd) was 0.046 µM and the IC50 [2] was 3.1 µM.

For `O=C(O)c1nsnc1O`, the IC50 [4] was 7.8 µM, the Kd ([1]; bl21-de3) was “Not Active” and the IC50 [2] was 450 µM.

`CCCSc1nc2ccc(NC(=O)CCNC(=O)CCCc3ccc(CC(C(=O)O)C(=O)O)cc3)cc2s1` showed a Kd ([1]; read-out: Kd) of 0.008 µM and an IC50 [2] of 0.27 µM.

For `COc1ccc(CC(C(=O)O)C(=O)O)cc1`, the Kd ([3]; read-out: Kd) was 240 µM, the Kd ([1]; read-out: Kd) was 1100 µM and the IC50 [2] was > 500 µM.

`Cc1nc2ccc(NC(=O)CCNC(=O)NCCOc3ccc(CCC(=O)O)cc3)cc2s1` showed a Kd ([1]; read-out: Kd) of 3.2 µM and an IC50 [2] of 86.2 µM.

For `Cc1nc2ccc(NC(=O)CCC(=O)O)cc2s1`, the Kd ([3]; read-out: Kd) was 540 µM, the Kd ([1]; read-out: Kd) was 500 µM and the IC50 [2] was > 500 µM.

`O=C(O)CC(=O)O` [MALONIC ACID] gave a Kd ([3]; read-out: Kd) of 5000 µM.

`Cc1nc2ccc(NC(=O)CCNC(=O)NCCc3ccc(OC(C(=O)O)C(=O)O)cc3)cc2s1` showed a Kd ([1]; read-out: Kd) of 1.2 µM and an IC50 [2] of 29.5 µM.

For `Clc1ccccc1-c1nnn[nH]1`, the Kd ([1]; bl21-de3) was “Not Active”.
